Data from ChEMBL document CHEMBL3244005, “Troponoids. 3. Synthesis and antiallergy activity of N-troponyloxamic acid esters” (J Med Chem, 1979).

Experiments:
Rattus norvegicus [1] = test: Antiallergic activity in Sprague-Dawley CD rat assessed as inhibition of passive anaphylaxis-induced hind paw edema at 3 mg/kg, ip relative to control; format: functional; conditions: Rattus norvegicus, Sprague-Dawley CD, ip, route intraperitoneal
In short: (§1)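 Passive anaphylaxis (reaginic antibody) induced in rat hind paw: serum with reaginic antibody injected into left hind paw; antigen given intravenously 24 h later. Paw volume measured by mercury displacement; activity read as inhibition of paw edema versus controls. Test compounds given ip or po. Inhibition of 35% or more considered significant by Student's t test (p < 0.05).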

Rattus norvegicus [2] = test: Antiallergic activity in Sprague-Dawley CD rat passive anaphylaxis model assessed as hind paw edema volume at 10 mg/kg, ip relative to control; format: functional; conditions: route intraperitoneal; in short: as §1
Cavia porcellus [3] = species on record: Cavia porcellus; test: Stimulation of guinea pig lung adenylate cyclase activity at 1 x 10^-5 M after 15 mins relative to control
Rattus norvegicus [4] = test: Drug metabolism in po dosed Sprague-Dawley CD rat passive anaphylaxis model assessed as 2-aminotropone level; format: ADME, organism-based; conditions: in vivo
Rattus norvegicus [5] = test: Antiallergic activity in Sprague-Dawley CD rat assessed as inhibition of passive anaphylaxis-induced hind paw edema at 30 mg/kg, ip relative to control; format: functional; conditions: route intraperitoneal; for inhibition in vivo at 30 mg/kg: Rattus norvegicus, Sprague-Dawley CD, ip; in short: as §1
Blood = test: Drug metabolism in blood of Sprague-Dawley CD rat passive anaphylaxis model at 0.23 mmol/kg, iv; format: ADME, tissue-based
In short: (§2)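 Rats given an iv bolus of 0.23 mmol/kg. Serum separated by centrifugation and stored frozen. Drug-derived material in serum quantified over time by UV measurement of 2-aminotropone. For 14C-labelled ester (label in ethyl group or oxalyl carbonyls), radioactivity counted in 0.2 mL serum after tissue-solubiliser digestion and scintillation fluid addition.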

Rattus norvegicus [6] = test: Antiallergic activity in Sprague-Dawley CD rat assessed as inhibition of passive anaphylaxis-induced hind paw edema at 30 mg/kg, po relative to control; format: functional; conditions: for inhibition in vivo at 30 mg/kg: Rattus norvegicus, Sprague-Dawley CD, po; in short: as §1
Rattus norvegicus [7] = test: Antiallergic activity in Sprague-Dawley CD rat assessed as inhibition of passive anaphylaxis-induced hind paw edema at 3 mg/kg, po relative to control; format: functional; conditions: for inhibition in vivo at 3 mg/kg: Rattus norvegicus, Sprague-Dawley CD, po; in short: as §1
Rattus norvegicus [8] = test: Antiallergic activity in Sprague-Dawley CD rat assessed as inhibition of passive anaphylaxis-induced hind paw edema at 100 mg/kg, po relative to control; format: functional; conditions: for inhibition in vivo at 100 mg/kg: Rattus norvegicus, Sprague-Dawley CD, po; in short: as §1
Rattus norvegicus [9] = test: Antiallergic activity in Sprague-Dawley CD rat passive anaphylaxis model assessed as hind paw edema volume at 10 mg/kg, po relative to control; format: functional; in short: as §1
Rattus norvegicus [10] = test: Antiallergic activity in Sprague-Dawley CD rat assessed as inhibition of passive anaphylaxis-induced hind paw edema at 1 mg/kg, ip relative to control; format: functional; conditions: route intraperitoneal; in short: as §1
Rattus norvegicus [11] = test: Antiallergic activity in Sprague-Dawley CD rat passive anaphylaxis model assessed as hind paw edema volume at 30 mg/kg, po relative to control; format: functional; in short: as §1
Rattus norvegicus [12] = test: Antiallergic activity in Sprague-Dawley CD rat assessed as inhibition of passive anaphylaxis-induced hind paw edema at 10 mg/kg, ip relative to control; format: functional; conditions: route intraperitoneal; for inhibition in vivo at 10 mg/kg: Rattus norvegicus, Sprague-Dawley CD, ip; in short: as §1
[13] = Inhibition of guinea pig lung PDE assessed as cyclic AMP level; design: species or system Cavia porcellus
In short: (§3)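 PDE from beef heart or guinea pig lung assayed by earlier-described methods; protein measured by Lowry method. IC50 taken from a plot of percent inhibition vs log inhibitor concentration, as the concentration giving 50% reduction in reaction velocity relative to uninhibited controls.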

Rattus norvegicus [14] = test: Antiallergic activity in Sprague-Dawley CD rat passive anaphylaxis model assessed as hind paw edema volume at 3 mg/kg, po relative to control; format: functional; in short: as §1
Rattus norvegicus [15] = test: Antiallergic activity in Sprague-Dawley CD rat assessed as inhibition of passive anaphylaxis-induced hind paw edema at 10 mg/kg, po relative to control; format: functional; conditions: for inhibition in vivo at 10 mg/kg: Rattus norvegicus, Sprague-Dawley CD, po; in short: as §1
Serum [16] = test: Drug metabolism in serum of Sprague-Dawley CD rat passive anaphylaxis model assessed as 2-[(Carboxycarbonyl)amino]-2,4,6-cycloheptatrien-l-one level at 0.23 mmol/kg, iv; format: ADME, cell-free; in short: as §2
Serum [17] = test: Drug metabolism in serum of Sprague-Dawley CD rat passive anaphylaxis model at 0.23 mmol/kg, iv; format: ADME, cell-free; in short: as §2
Serum [18] = test: Drug metabolism in serum of Sprague-Dawley CD rat passive anaphylaxis model assessed as 2-aminotropone level at 0.23 mmol/kg, iv; format: ADME, cell-free; in short: as §2
Rattus norvegicus [19] = test: Antiallergic activity in Sprague-Dawley CD rat passive anaphylaxis model assessed as hind paw edema volume at 1 mg/kg, ip relative to control; format: functional; conditions: route intraperitoneal; in short: as §1
Cavia porcellus [20] = species on record: Cavia porcellus; test: Stimulation of guinea pig lung adenylate cyclase activity at 1 x 10^-4 M after 15 mins relative to control
Rattus norvegicus [21] = test: Antiallergic activity in Sprague-Dawley CD rat passive anaphylaxis model assessed as hind paw edema volume at 3 mg/kg, ip relative to control; format: functional; conditions: route intraperitoneal; in short: as §1
[22] = Inhibition of beef heart PDE assessed as cyclic AMP level; design: species or system Bos taurus; in short: as §3
Cavia porcellus [23] = species on record: Cavia porcellus; test: Stimulation of guinea pig lung adenylate cyclase activity at 1 x 10^-3 M after 15 mins relative to control
In short: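 Guinea pig lung adenyl cyclase preparation, chosen because it carries negligible cyclic nucleotide phosphodiesterase activity. Enzyme activity was read as cyclic AMP formation in the presence of test agent and compared with untreated control.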

Rattus norvegicus [24] = test: Antiallergic activity in Sprague-Dawley CD rat passive anaphylaxis model assessed as hind paw edema volume at 2 mg/kg, ip relative to control; format: functional; conditions: route intraperitoneal; in short: as §1
Rattus norvegicus [25] = test: Antiallergic activity in Sprague-Dawley CD rat passive anaphylaxis model assessed as hind paw edema volume at 5 mg/kg, ip relative to control; format: functional; conditions: route intraperitoneal; in short: as §1
Rattus norvegicus [26] = test: Antiallergic activity in Sprague-Dawley CD rat assessed as inhibition of passive anaphylaxis-induced hind paw edema at 5 mg/kg, ip relative to control; format: functional; conditions: route intraperitoneal; in short: as §1
Rattus norvegicus [27] = test: Antiallergic activity in Sprague-Dawley CD rat assessed as inhibition of passive anaphylaxis-induced hind paw edema at 2 mg/kg, ip relative to control; format: functional; conditions: route intraperitoneal; in short: as §1

Compound: CCOC(=O)C(=O)Nc1cccccc1=O
- inhibition in vivo at 3 mg/kg (Rattus norvegicus [1]): 62%
- Activity (Rattus norvegicus [2]): 0.22 mL
- Activity (Cavia porcellus [3]): 0%
- Drug metabolism (Rattus norvegicus [4]): metabolite_detected
- inhibition in vivo at 30 mg/kg (Rattus norvegicus [5]): 84%
- Drug metabolism (Blood): metabolite_detected
- inhibition in vivo at 30 mg/kg (Rattus norvegicus [6]): 79%
- inhibition in vivo at 3 mg/kg (Rattus norvegicus [7]): 50%
- inhibition in vivo at 100 mg/kg (Rattus norvegicus [8]): 91%
- Activity (Rattus norvegicus [9]): 0.24 mL
- inhibition in vivo at 1 mg/kg (Rattus norvegicus [10]): 16%
- Activity (Rattus norvegicus [11]): 0.17 mL
- inhibition in vivo at 10 mg/kg (Rattus norvegicus [12]): 80%
- IC50 [13]: 1.94 mM
- Activity (Rattus norvegicus [14]): 0.47 mL
- inhibition in vivo at 10 mg/kg (Rattus norvegicus [15]): 75%
- Drug metabolism (Serum [16]): metabolite_detected
- Drug metabolism (Serum [17]): metabolite_detected
- Drug metabolism (Serum [18]): metabolite_notdetected
- Activity (Rattus norvegicus [19]): 0.95 mL
- Activity (Cavia porcellus [20]): 7%
- Activity (Rattus norvegicus [21]): 0.41 mL
- IC50 [22]: 1.51 mM

Compound: CCOC(=O)C(=O)Nc1ccccc(NC)c1=O
- inhibition in vivo at 30 mg/kg (Rattus norvegicus [5]): 83%
- inhibition in vivo at 30 mg/kg (Rattus norvegicus [6]): 0%
- inhibition in vivo at 10 mg/kg (Rattus norvegicus [12]): 73%

Compound: CNC[C@H](O)c1ccc(O)c(O)c1
- Activity (Cavia porcellus [20]): 84%

Compound: CCCCCOC(=O)C(=O)Nc1cccccc1=O
- inhibition in vivo at 30 mg/kg (Rattus norvegicus [5]): 57%
- inhibition in vivo at 30 mg/kg (Rattus norvegicus [6]): 12%
- inhibition in vivo at 10 mg/kg (Rattus norvegicus [12]): 61%

Compound: CCOC(=O)C(=O)Nc1ccccc(-c2ccccc2)c1=O
- inhibition in vivo at 30 mg/kg (Rattus norvegicus [5]): 72%
- inhibition in vivo at 100 mg/kg (Rattus norvegicus [8]): 0%
- inhibition in vivo at 10 mg/kg (Rattus norvegicus [12]): 57%

Compound: Cn1c(=O)c2[nH]cnc2n(C)c1=O
- Activity (Cavia porcellus [23]): 5%

Compound: COc1cccc2c(=O)c(CO)coc12
- inhibition in vivo at 3 mg/kg (Rattus norvegicus [1]): 39%
- Activity (Rattus norvegicus [2]): 0.32 mL
- inhibition in vivo at 30 mg/kg (Rattus norvegicus [5]): 98%
- inhibition in vivo at 30 mg/kg (Rattus norvegicus [6]): 53%
- inhibition in vivo at 3 mg/kg (Rattus norvegicus [7]): 15%
- inhibition in vivo at 100 mg/kg (Rattus norvegicus [8]): 83%
- Activity (Rattus norvegicus [9]): 0.74 mL
- inhibition in vivo at 1 mg/kg (Rattus norvegicus [10]): 14%
- Activity (Rattus norvegicus [11]): 0.63 mL
- inhibition in vivo at 10 mg/kg (Rattus norvegicus [12]): 70%
- Activity (Rattus norvegicus [14]): 1.13 mL
- inhibition in vivo at 10 mg/kg (Rattus norvegicus [15]): 44%
- Activity (Rattus norvegicus [19]): 1 mL
- Activity (Rattus norvegicus [21]): 0.68 mL

Compound: CCOC(=O)C(=O)Nc1ccccc(OC)c1=O
- inhibition in vivo at 30 mg/kg (Rattus norvegicus [5]): 52%
- inhibition in vivo at 30 mg/kg (Rattus norvegicus [6]): 59%
- inhibition in vivo at 100 mg/kg (Rattus norvegicus [8]): 56%
- inhibition in vivo at 10 mg/kg (Rattus norvegicus [12]): 24%

Compound: O=C([O-])C(=O)Nc1cccccc1=O.[K+]
- Activity (Rattus norvegicus [2]): 0.36 mL
- inhibition (INH) (Rattus norvegicus [5]): 75%
- Activity (Rattus norvegicus [24]): 0.69 mL
- inhibition (INH) (Rattus norvegicus [6]): 53%
- inhibition (INH) (Rattus norvegicus [7]): 35%
- inhibition (INH) (Rattus norvegicus [8]): 68%
- Activity (Rattus norvegicus [9]): 0.66 mL
- Activity (Rattus norvegicus [11]): 0.44 mL
- inhibition (INH) (Rattus norvegicus [12]): 70%
- Activity (Rattus norvegicus [25]): 0.69 mL
- IC50 [13]: 5 mM
- Activity (Rattus norvegicus [14]): 0.61 mL
- inhibition (INH) (Rattus norvegicus [15]): 31%
- inhibition in vivo at 5 mg/kg (Rattus norvegicus [26]): 46%
- inhibition in vivo at 2 mg/kg (Rattus norvegicus [27]): 46%
- IC50 [22]: 5.1 mM
